Screening data as filed in PubChem.
The list is not random: actives were taken first. Their share in the collection is about 2.5%.
TRPC6 act: mouse TRPC6 channel activation; B-score at 10 µM; HEK293-TRPC6 membrane potential dye fluorescence; stronger effect = higher value; Q61143; 310,000 compounds, 0.13% hits;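 active = B-score of the integrated fluorescence ratio above library mean plus 3 SD, and starting fluorescence ratio within library mean plus 5 SD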;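 note: higher score means more depolarization so channel activation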
TRPC4 act: opens the mouse TRPC4 cation channel; Q9QUQ5; HEK293 TRPC4beta/mu-opioid, Fluo4 calcium fluorescence; stronger effect = higher value; B-score at 10 µM; 310,000 compounds, 0.49% hits; AID 2237;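 active = B-score above 5 SD of library B-scores, and initial fluorescence ratio not above library mean plus 5 SD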;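 note: positive B-score marks a calcium rise read as TRPC4 activation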
Target sequence (Q9QUQ5 whole entry, looked up): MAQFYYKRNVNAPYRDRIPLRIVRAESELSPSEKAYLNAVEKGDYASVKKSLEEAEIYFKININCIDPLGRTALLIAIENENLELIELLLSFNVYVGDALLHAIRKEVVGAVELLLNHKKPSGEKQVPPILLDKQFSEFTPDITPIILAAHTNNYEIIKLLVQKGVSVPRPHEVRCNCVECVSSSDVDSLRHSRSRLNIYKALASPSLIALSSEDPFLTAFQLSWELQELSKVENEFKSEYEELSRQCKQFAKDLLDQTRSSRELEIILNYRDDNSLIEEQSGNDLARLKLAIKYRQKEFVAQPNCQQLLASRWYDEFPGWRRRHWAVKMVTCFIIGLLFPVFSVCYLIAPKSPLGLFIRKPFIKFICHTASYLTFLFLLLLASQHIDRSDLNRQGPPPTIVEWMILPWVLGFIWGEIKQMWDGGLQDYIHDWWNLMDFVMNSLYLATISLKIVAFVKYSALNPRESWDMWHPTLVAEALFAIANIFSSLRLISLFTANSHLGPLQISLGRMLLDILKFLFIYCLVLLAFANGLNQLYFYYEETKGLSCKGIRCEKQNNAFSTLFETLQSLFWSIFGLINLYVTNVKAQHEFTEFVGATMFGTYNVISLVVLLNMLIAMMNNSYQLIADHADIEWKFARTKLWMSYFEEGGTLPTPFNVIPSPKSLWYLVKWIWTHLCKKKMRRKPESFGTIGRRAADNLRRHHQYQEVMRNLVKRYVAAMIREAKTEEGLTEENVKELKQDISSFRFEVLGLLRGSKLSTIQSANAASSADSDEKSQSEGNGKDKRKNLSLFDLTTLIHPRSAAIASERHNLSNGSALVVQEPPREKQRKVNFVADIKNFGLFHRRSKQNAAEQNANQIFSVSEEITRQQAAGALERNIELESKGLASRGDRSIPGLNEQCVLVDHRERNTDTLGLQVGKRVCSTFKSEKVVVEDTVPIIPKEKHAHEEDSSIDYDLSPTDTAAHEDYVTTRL
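Incubation: 45 min room-temperature Fluo4 loading, 110 s read / System: HEK293 cells stably co-expressing mouse TRPC4beta and mu-opioid receptor / Signal: Fluo4 fluorescence, kinetic / Control set: buffer (low) and maximal DAMGO (high) / Measure: integrated baseline-normalised fluorescence ratio, converted to per-well B score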
Platelet DG rel: platelet dense granule release activity | human platelet-rich plasma, SFLLRN dense granule ATP release, luminescence | inhibition, %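 (compounds screened at 7.5 µM in platelet-rich plasma)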 | 300,000 compounds, 0.22% hits;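 active = mean replicate score, as percent of positive control, at or above 50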
TRPC4 PAM: allosterically enhances the mouse TRPC4 cation channel; Q9QUQ5; HEK293 TRPC4beta/mu-opioid, DAMGO EC20, Fluo-4 Ca2+ flux; stronger effect = higher value; B-score at 10 µM; 310,000 compounds, 0.42% hits; AID 2227;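 active = B-score of calcium response area above 5 SD of library B-scores, with initial fluorescence ratio within 5 SD of library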
TRPC4 inh: TRPC4 (mouse) channel inhibition. Q9QUQ5. HEK293 TRPC4beta/mu-opioid, DAMGO-evoked Fluo4 calcium flux; stronger effect = lower value. B-score at 10 µM. 300,000 compounds, 0.39% hits. AID 2247;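 active = B-score over 3 SD under the library average, no early fluorescence shift, positive overall ratio signal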
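Assay system: Stable TRPC4beta/mu-opioid receptor HEK293 cells | Reagent: DAMGO in two steps, submaximal then maximal | Compound dosing: Single concentration per test compound | Signal: Fluo4 Ca2+ flux fluorescence | Evaluation: Per-well B score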
TRPC6 inhibitor: inhibitors of mouse TRPC6 channel | Q61143 | HEK293-TRPC6, membrane potential dye, ACh-evoked depolarization; stronger effect = lower value | B-score at 10 µM | 310,000 compounds, 1.1% hits | AID 2553;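 active = B-score under library mean minus 3 SD, initial fluorescence not abnormally high, positive integrated signal ratio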;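 note: B-score derived from integrated fluorescence ratio over the kinetic read; more negative B-score means stronger inhibition of depolarization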
TRPC4 sel inh 2: second selectivity test of TRPC6 inhibitors: effect on mouse TRPC4. shares compounds with TRPC6 inhibitor. HEK293 TRPC4/MOR, membrane potential dye fluorescence; channel activated by saturating DAMGO dose. inhibition, % at 10 µM. 920 compounds, 42% hits. AID 2776;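 active = compounds whose fluorescence signal differed from control wells by over 3 SD, either direction, in both duplicate plates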
TRPC4 spec: mouse TRPC4 off-target activity of TRPC6 inhibitors. HEK293 TRPC4/mu-opioid, membrane potential fluorescence. 920 compounds, 61% hits. activity change, negative = inhibition, % at 10 µM. AID 2777. shares compounds with TRPC6 inhibitor;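 active = rise or fall in signal beyond 3 SD of buffer-only wells in both replicate plates, either sign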;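 note: integrated kinetic ratio of fluorescence range over baseline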
HEK293 MPD ctr 2-1: second counter-screen for TRPC6 inhibitors: parental HEK293 cells | shares compounds with TRPC6 inhibitor | 920 compounds, 31% hits | signal change vs control, % at 10 µM | parental HEK293 membrane potential dye fluorescence; maximal acetylcholine challenge after compound addition | AID 2779;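 active = membrane potential signal moving either way by over 3 SD of the maximum-effect control, in both duplicate plates, meaning non-specific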
HEK293 MPD ctr-1: counter-screen for TRPC6 inhibitors: effect in parental HEK293 cells; 920 compounds, 60% hits; shares compounds with TRPC6 inhibitor; parental HEK293 membrane potential dye fluorescence; membrane potential signal change, % at 10 µM;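 active = membrane potential signal shifting up or down by more than 3 SD of buffer-only wells, on both duplicate plates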
HEK293 MPD ctr-2: counter-screen for TRPC6 modulators: effect in parental HEK293 cells; shares compounds with TRPC6 inhibitor; membrane potential dye fluorescence; membrane potential signal change, % at 10 µM; 2,400 compounds, 51% hits; AID 488924;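 active = membrane potential signal moves up or down beyond 5 SD from buffer-only wells, on both duplicate plates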
HEK293 MPD ctr 2-2: parental HEK293 nonspecific activity of TRPC6 modulators, second screen; inhibition, % at 10 µM; shares compounds with TRPC6 inhibitor; membrane potential dye fluorescence; after compound, maximal acetylcholine stimulation; 2,400 compounds, 14% hits;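 active = membrane potential signal drops by more than 5 SD from the mean control signal, in both duplicate plates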
TRPC4/MOR mod: mouse TRPC4 off-target activity of TRPC6 modulators. shares compounds with TRPC6 inhibitor. HEK293 TRPC4/mu-opioid, membrane potential fluorescence. percent change from control (negative = decrease, positive = increase), % at 10 µM. 2,400 compounds, 69% hits;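 active = membrane potential signal moved up or down beyond 5 SD of buffer control wells, in both duplicate plates, actives on both sides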
TRPC4 ctr inh 2: second check of whether TRPC6 modulators also affect mouse TRPC4; shares compounds with TRPC6 inhibitor; HEK293 TRPC4/mu-opioid, membrane potential dye fluorescence; stimulated with maximal-effect DAMGO; inhibition, % at 10 µM; 2,400 compounds, 55% hits; AID 488928;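 active = drop in membrane potential signal beyond 5 SD of the control wells in both duplicate plates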;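 note: TRPC4 counter screen for TRPC6 hits run under conditions tuned for TRPC6 not TRPC4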
TRPC6 block conf: mouse TRPC6 inhibitor confirmation | shares compounds with TRPC6 inhibitor | HEK293-TRPC6, membrane potential dye, ACh-evoked depolarization | inhibition, % at 10 µM | 3,300 compounds, 43% hits;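 active = fluorescence ratio falls more than 5 SD below the full-stimulation control mean, in both duplicate runs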;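 note: integrated fluorescence ratio of peak minus minimum over baseline after agonist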
TRPC6 act conf: confirmation of mouse TRPC6 activators | HEK293-TRPC6 membrane potential dye fluorescence, FDSS | activation, % at 10 µM | 2,800 compounds, 11% hits | shares compounds with TRPC6 inhibitor;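 active = ratio signal rise beyond 5 SD above unstimulated control wells' mean, seen in both duplicate runs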
Each line names hits and unclear results; the compound was inactive in the other large screens (follow-up assays come after a bar, where shown).

C/C(=N\Nc1nc2ccccc2[nH]1)c1ccc(C)o1	TRPC6 inhibitor -6 | HEK293 MPD ctr-2 -140% | HEK293 MPD ctr 2-2 60% | TRPC4/MOR mod -26% | TRPC4 ctr inh 2 80% | TRPC6 block conf 76% | TRPC6 act conf inactive
CCN(CC)CC#CCC(C)(c1ccccc1)c1ccccc1	TRPC6 inhibitor -5 | HEK293 MPD ctr-2 142% | HEK293 MPD ctr 2-2 inactive | TRPC4/MOR mod 36% | TRPC4 ctr inh 2 inactive | TRPC6 block conf inactive
Cc1ccc(S(=O)(=O)n2c(N)nc3ccccc32)cc1	TRPC6 inhibitor -8.4 | TRPC4 sel inh 2 inactive | TRPC4 spec inactive | HEK293 MPD ctr 2-1 38% | HEK293 MPD ctr-1 inactive | TRPC6 block conf 64% | TRPC6 act conf inactive
CNC(=S)N/N=C/c1cn(Cc2c(F)cccc2Cl)c2ccccc12	TRPC6 inhibitor -5.3 | HEK293 MPD ctr-2 inactive | HEK293 MPD ctr 2-2 inactive | TRPC4/MOR mod inactive | TRPC4 ctr inh 2 inactive | TRPC6 block conf inactive
Cc1cc(Cl)ccc1OC(C)C(=O)NCCCn1ccnc1 (stereo unspecified)	none
O=C(NCC1CCCO1)C1CC(=O)N(c2ccc(Cl)cc2)C1 (stereo unspecified)	none
CCOC(=O)c1cnc2ccc(OCC)cc2c1NCCCN1CCOCC1	TRPC6 inhibitor -6.1 | HEK293 MPD ctr-2 inactive | HEK293 MPD ctr 2-2 80% | TRPC4/MOR mod 21% | TRPC4 ctr inh 2 34% | TRPC6 block conf 42% | TRPC6 act conf inactive
CCc1ccc(NC(=O)C2=CC(c3ccc(OC)c(OC)c3)=NS(=O)(=O)N2C)cc1	TRPC6 inhibitor -5.7 | HEK293 MPD ctr-2 inactive | HEK293 MPD ctr 2-2 inactive | TRPC4/MOR mod -18% | TRPC4 ctr inh 2 66% | TRPC6 block conf inactive | TRPC6 act conf inactive
N=C1CCCN1CC(=O)c1ccc(Cl)cc1	TRPC6 inhibitor -5.1 | HEK293 MPD ctr-2 inactive | HEK293 MPD ctr 2-2 inactive | TRPC4/MOR mod inactive | TRPC4 ctr inh 2 inactive | TRPC6 block conf inactive | TRPC6 act conf inactive
CN(C)CCCN(C(=O)c1ccc(Cl)s1)c1nc2cc3c(cc2s1)OCO3	TRPC4 act 100, TRPC6 inhibitor -6.1 | HEK293 MPD ctr-2 inactive | HEK293 MPD ctr 2-2 inactive | TRPC4/MOR mod -22% | TRPC4 ctr inh 2 84% | TRPC6 block conf 48% | TRPC6 act conf inactive
CCOC(=O)c1c(N)sc2c1CCN(CCc1ccccc1)C2	TRPC6 inhibitor -5.92 | HEK293 MPD ctr-2 inactive | HEK293 MPD ctr 2-2 inactive | TRPC4/MOR mod 22.5% | TRPC4 ctr inh 2 33.5% | TRPC6 block conf inactive | TRPC6 act conf inactive
O=C(N/N=C/c1ccccc1F)c1ccc(COc2ccccc2Cl)o1	none
O=C(NNc1ccc(C(F)(F)F)cc1[N+](=O)[O-])c1ccc(NS(=O)(=O)c2ccc(F)cc2)cc1	TRPC6 inhibitor -5.4 | HEK293 MPD ctr-2 -112% | HEK293 MPD ctr 2-2 inactive | TRPC4/MOR mod -26% | TRPC4 ctr inh 2 62% | TRPC6 block conf 64% | TRPC6 act conf inactive
CCN(CC)CCSc1nc(O)c(-c2ccccc2)c(=O)n1-c1ccccc1	none
Cc1nc(C)c(CCNC(=O)c2ccccc2)s1	TRPC6 inhibitor -6.05 | HEK293 MPD ctr-2 inactive | HEK293 MPD ctr 2-2 inactive | TRPC4/MOR mod inactive | TRPC4 ctr inh 2 inactive | TRPC6 block conf inactive | TRPC6 act conf inactive
COc1ccccc1-n1c(SCC(N)=O)nnc1-c1ccccc1	none
O=C(COc1coc(CN2CCN(c3ccccc3F)CC2)cc1=O)NC1CCCC1	none
CCCC(O)(c1ccc(OC)cc1)C(CN1CCOCC1)c1ccccc1 (stereo unspecified)	none
CCOC(=O)C1=C(C)N=c2s/c(=C3/C(=O)Nc4ccccc43)c(=O)n2C1c1ccc(C)cc1 (stereo unspecified)	none
O=C(c1ccco1)N1CCCC(c2nc3c(nnn3Cc3ccc(Cl)cc3Cl)c(=O)[nH]2)C1 (stereo unspecified)	none
O=C(Cc1cccs1)Nc1nc(-c2ccc(F)c(F)c2)cs1	none
O=C(COc1ccc(Br)cc1CO)Nc1ccc(F)cc1	none
COc1ccc(COc2ccc(C3C(S(=O)(=O)c4ccccc4)CON3C)cc2OC)cc1 (stereo unspecified)	none
CCN(CC)CCNC(=O)c1[nH]c2ccc(OCc3ccccc3)cc2c1C	TRPC6 inhibitor -7.5 | HEK293 MPD ctr-2 inactive | HEK293 MPD ctr 2-2 inactive | TRPC4/MOR mod inactive | TRPC4 ctr inh 2 38% | TRPC6 block conf 55%
Cc1cc(NCCCn2ccnc2)n2nc(C)c(-c3ccccc3)c2n1	none
CC1CN(C(c2cccs2)c2sc3ncnn3c2O)CC(C)O1 (stereo unspecified)	none
CN(NS(=O)(=O)c1ccc(Cl)cc1)c1nc(C(F)(F)F)nc2ccccc12	TRPC6 inhibitor -5.6 | HEK293 MPD ctr-2 inactive | HEK293 MPD ctr 2-2 inactive | TRPC4/MOR mod inactive | TRPC4 ctr inh 2 inactive | TRPC6 block conf inactive | TRPC6 act conf inactive
CCN(CC)CCOC(=O)C1c2ccccc2Oc2ccccc21	TRPC6 inhibitor -9.97 | TRPC4 sel inh 2 inactive | TRPC4 spec 7.9% | HEK293 MPD ctr 2-1 28.5% | HEK293 MPD ctr-1 6.7% | TRPC6 block conf 81.4%
